{"source": "ChEMBL document CHEMBL4765376", "about": "“Discovery of an Orally Available Diazabicyclooctane Inhibitor (ETX0282) of Class A, C, and D Serine β-Lactamases” (J Med Chem, 2020)", "key": {"[1]": {"test_system": "Citrobacter freundii", "test": "Antibacterial activity against Citrobacter freundii ARC 3518 carbapenem resistant clinical isolates assessed as reduction in bacterial growth by CLSI based broth dilution method", "assay_type": "functional", "how_it_was_run": "(§1)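 Broth microdilution per CLSI in cation-adjusted Mueller–Hinton broth against drug-resistant clinical isolates; MIC read as the lowest concentration preventing bacterial growth.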"}, "[2]": {"test_system": "Escherichia coli", "test": "Antibacterial activity against Escherichia coli ARC 6059 drug resistant clinical isolates assessed as reduction in bacterial growth by CLSI based broth dilution method", "assay_type": "functional", "how_it_was_run": "as §1"}, "[3]": {"test": "AUC in Sprague-Dawley rat at 10 mg/kg, iv by LC/MS/MS analysis", "assay_type": "ADME, organism-based", "design": "dose 10 mg/kg", "settings": "in vivo", "how_it_was_run": "(§2)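 Jugular vein-cannulated male Sprague Dawley rats, 180–200 g, n = 3, given 10 mg/kg iv in 0.9% saline. Formulation pH checked at 4–7. […] Half-life taken from linear regression of the semilog concentration–time plot.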"}, "[4]": {"test_system": "Klebsiella pneumoniae", "test": "Antibacterial activity against Klebsiella pneumoniae ARC 6088 carbapenem-resistant clinical isolates assessed as reduction in bacterial growth by CLSI based broth dilution method", "assay_type": "functional", "how_it_was_run": "as §1"}, "[5]": {"test": "Drug metabolism assessed as diamine metabolite formation"}, "[6]": {"test_system": "Escherichia coli", "test": "Synergistic antibacterial activity against Escherichia coli ARC 6077 drug resistant clinical isolates assessed as MIC for cefpodoxime antibacterial activity by CLSI based broth dilution method (Rvb > 64 ug/ml)", "assay_type": "functional"}, "[7]": {"test": "Cmax in Sprague-Dawley rat at 10 mg/kg, iv by LC/MS/MS analysis", "assay_type": "ADME, organism-based", "design": "route intravenous, dose 10 mg/kg", "settings": "in vivo", "how_it_was_run": "as §2"}, "[8]": {"test_system": "Escherichia coli", "test": "Antibacterial activity against Escherichia coli ARC 6064 drug resistant clinical isolates assessed as reduction in bacterial growth by CLSI based broth dilution method", "assay_type": "functional", "how_it_was_run": "as §1"}, "[9]": {"test": "Half-life in Sprague-Dawley rat at 10 mg/kg, iv by LC/MS/MS analysis", "assay_type": "ADME, organism-based", "settings": "in vivo", "how_it_was_run": "as §2"}, "[10]": {"test": "Drug excretion in Sprague-Dawley rat urine assessed as unchanged drug at 10 mg/kg, iv by LC/MS/MS analysis", "assay_type": "ADME, organism-based", "settings": "read-out: Drug excretion", "how_it_was_run": "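Male Sprague Dawley rats, 10 mg/kg iv in 0.9% saline, n = 3. Urine assayed for unchanged parent drug, reported as percent of the administered iv dose.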"}, "[11]": {"test_system": "Enterobacter cloacae", "test": "Antibacterial activity against Enterobacter cloacae ARC 6055 drug resistant clinical isolates assessed as reduction in bacterial growth by CLSI based broth dilution method", "assay_type": "functional", "how_it_was_run": "as §1"}, "[12]": {"test": "Renal clearance in Sprague-Dawley rat at 10 mg/kg, iv by LC/MS/MS analysis", "assay_type": "ADME, organism-based", "settings": "in vivo", "how_it_was_run": "as §2"}, "[13]": {"test_system": "Escherichia coli", "test": "Synergistic antibacterial activity against Escherichia coli ARC 6064 drug resistant clinical isolates assessed as MIC for cefpodoxime antibacterial activity by CLSI based broth dilution method (Rvb > 64 ug/ml)", "assay_type": "functional"}, "[14]": {"test_system": "Escherichia coli", "test": "Antibacterial activity against Escherichia coli ARC 2687 drug resistant clinical isolates assessed as reduction in bacterial growth by CLSI based broth dilution method", "assay_type": "functional", "how_it_was_run": "as §1"}, "[15]": {"test_system": "Escherichia coli", "test": "Synergistic antibacterial activity against Escherichia coli ARC 6078 drug resistant clinical isolates assessed as MIC for cefpodoxime antibacterial activity by CLSI based broth dilution method (Rvb > 64 ug/ml)", "assay_type": "functional"}, "[16]": {"test_system": "Klebsiella pneumoniae", "test": "Antibacterial activity against Klebsiella pneumoniae ARC 6082 drug resistant clinical isolates assessed as reduction in bacterial growth by CLSI based broth dilution method", "assay_type": "functional", "how_it_was_run": "as §1"}, "[17]": {"test": "Inhibition of bacterial TEM-1 assessed as equilibrium constant using nitrocefin as chromogenic substrate by absorbance plate reader analysis"}, "[18]": {"test_system": "Klebsiella oxytoca", "test": "Antibacterial activity against Klebsiella oxytoca ARC 5389 carbapenem resistant clinical isolates assessed as reduction in bacterial growth by CLSI based broth dilution method", "assay_type": "functional", "how_it_was_run": "as §1"}, "[19]": {"test_system": "Klebsiella pneumoniae", "test": "Synergistic antibacterial activity against Klebsiella pneumoniae ARC 6082 drug resistant clinical isolates assessed as MIC for cefpodoxime antibacterial activity by CLSI based broth dilution method (Rvb > 64 ug/ml)", "assay_type": "functional"}, "[20]": {"test_system": "Enterobacter cloacae", "test": "Synergistic antibacterial activity against Enterobacter cloacae ARC 6049 drug resistant clinical isolates assessed as MIC for cefpodoxime antibacterial activity by CLSI based broth dilution method (Rvb > 64 ug/ml)", "assay_type": "functional"}, "[21]": {"test_system": "Klebsiella pneumoniae", "test": "Antibacterial activity against Klebsiella pneumoniae ARC 6107 carbapenem resistant clinical isolates assessed as reduction in bacterial growth by CLSI based broth dilution method", "assay_type": "functional", "how_it_was_run": "as §1"}, "[22]": {"test": "Clearance in Sprague-Dawley rat at 10 mg/kg, iv by LC/MS/MS analysis", "assay_type": "ADME, organism-based", "settings": "in vivo", "how_it_was_run": "as §2"}, "[23]": {"test_system": "Enterobacter cloacae", "test": "Synergistic antibacterial activity against Enterobacter cloacae ARC 6055 drug resistant clinical isolates assessed as MIC for cefpodoxime antibacterial activity by CLSI based broth dilution method (Rvb > 64 ug/ml)", "assay_type": "functional"}, "[24]": {"test_system": "Escherichia coli", "test": "Antibacterial activity against Escherichia coli ARC 6078 drug resistant clinical isolates assessed as reduction in bacterial growth by CLSI based broth dilution method", "assay_type": "functional", "how_it_was_run": "as §1"}, "[25]": {"test": "Volume of distribution at steady state in Sprague-Dawley rat at 10 mg/kg, iv by LC/MS/MS analysis", "assay_type": "ADME, organism-based", "settings": "in vivo, read-out: Vdss", "how_it_was_run": "as §2"}, "[26]": {"test_system": "Klebsiella pneumoniae", "test": "Synergistic antibacterial activity against Klebsiella pneumoniae ARC 6107 carbapenem resistant clinical isolates assessed as MIC for cefpodoxime antibacterial activity by CLSI based broth dilution method (Rvb > 64 ug/ml)", "assay_type": "functional"}, "[27]": {"test": "Protein binding in Sprague-Dawley rat plasma assessed as fraction unbound at 5 to 100 uM", "assay_type": "ADME, cell-free", "settings": "dose 5-100 µM", "how_it_was_run": "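Rat plasma protein binding reported as mean percent unbound across 5–100 μM.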"}, "[28]": {"test_system": "Klebsiella pneumoniae", "test": "Synergistic antibacterial activity against Klebsiella pneumoniae ARC 6088 carbapenem resistant clinical isolates assessed as MIC for cefpodoxime antibacterial activity by CLSI based broth dilution method (Rvb > 64 ug/ml)", "assay_type": "functional"}, "[29]": {"test_system": "Klebsiella pneumoniae", "test": "Synergistic antibacterial activity against Klebsiella pneumoniae ARC 6098 drug resistant clinical isolates assessed as MIC for cefpodoxime antibacterial activity by CLSI based broth dilution method (Rvb > 64 ug/ml)", "assay_type": "functional"}, "[30]": {"test_system": "Klebsiella pneumoniae", "test": "Antibacterial activity against Klebsiella pneumoniae ARC 6098 drug resistant clinical isolates assessed as reduction in bacterial growth by CLSI based broth dilution method", "assay_type": "functional", "how_it_was_run": "as §1"}, "[31]": {"test_system": "Escherichia coli", "test": "Synergistic antibacterial activity against Escherichia coli ARC 6059 drug resistant clinical isolates assessed as MIC for cefpodoxime antibacterial activity by CLSI based broth dilution method (Rvb > 64 ug/ml)", "assay_type": "functional"}, "[32]": {"test_system": "Klebsiella oxytoca", "test": "Synergistic antibacterial activity against Klebsiella oxytoca ARC 5389 carbapenem resistant clinical isolates assessed as MIC for cefpodoxime antibacterial activity by CLSI based broth dilution method (Rvb > 64 ug/ml)", "assay_type": "functional"}, "[33]": {"test_system": "Citrobacter freundii", "test": "Synergistic antibacterial activity against Citrobacter freundii ARC 3518 carbapenem resistant clinical isolates assessed as MIC for cefpodoxime antibacterial activity by CLSI based broth dilution method (Rvb > 64 ug/ml)", "assay_type": "functional"}, "[34]": {"test_system": "Enterobacter cloacae", "test": "Antibacterial activity against Enterobacter cloacae ARC 6049 drug resistant clinical isolates assessed as reduction in bacterial growth by CLSI based broth dilution method", "assay_type": "functional", "how_it_was_run": "as §1"}, "[35]": {"test_system": "Escherichia coli", "test": "Antibacterial activity against Escherichia coli ARC 6077 drug resistant clinical isolates assessed as reduction in bacterial growth by CLSI based broth dilution method", "assay_type": "functional", "how_it_was_run": "as §1"}}}
{"smiles": "CC1=C[C@H](C(N)=O)N2C[C@@H]1N(O[C@H](F)C(=O)O)C2=O", "values": [{"measurement": "MIC", "setting": "[1]", "result": 0.25, "unit": "µg/mL"}, {"measurement": "MIC", "setting": "[2]", "result": 16, "unit": "µg/mL"}, {"measurement": "AUC", "setting": "[3]", "result": 7190, "unit": "ng·h/mL"}, {"measurement": "MIC", "setting": "[4]", "result": 16, "unit": "µg/mL"}, {"measurement": "Drug metabolism", "setting": "[5]", "result": "Metabolite detected"}, {"measurement": "MIC", "setting": "[6]", "result": 0.125, "unit": "µg/mL"}, {"measurement": "Cmax", "setting": "[7]", "result": 17500, "unit": "ng/mL"}, {"measurement": "MIC", "setting": "[8]", "result": 8, "unit": "µg/mL"}, {"measurement": "half-life", "setting": "[9]", "result": 24, "unit": "min"}, {"measurement": "dose excreted", "setting": "[10]", "result": 60, "unit": "%"}, {"measurement": "MIC", "setting": "[11]", "result": 1, "unit": "µg/mL"}, {"measurement": "CL renal", "setting": "[12]", "result": 13.4, "unit": "mL/min/kg"}, {"measurement": "MIC", "setting": "[13]", "result": 0.5, "unit": "µg/mL"}, {"measurement": "MIC", "setting": "[14]", "result": 0.5, "unit": "µg/mL"}, {"measurement": "MIC", "setting": "[15]", "result": 0.25, "unit": "µg/mL"}, {"measurement": "MIC", "setting": "[16]", "result": 64, "unit": "µg/mL"}, {"measurement": "Ki", "setting": "[17]", "result": 0.34, "unit": "nM"}, {"measurement": "MIC", "setting": "[18]", "result": 16, "unit": "µg/mL"}, {"measurement": "MIC", "setting": "[19]", "result": 0.125, "unit": "µg/mL"}, {"measurement": "MIC", "setting": "[20]", "result": 0.125, "unit": "µg/mL"}, {"measurement": "MIC", "setting": "[21]", "result": 4, "unit": "µg/mL"}, {"measurement": "clearance", "setting": "[22]", "result": 23.1, "unit": "mL/min/kg"}, {"measurement": "MIC", "setting": "[23]", "result": 0.125, "unit": "µg/mL"}, {"measurement": "MIC", "setting": "[24]", "result": 0.25, "unit": "µg/mL"}, {"measurement": "Vd", "setting": "[25]", "result": 0.7, "unit": "L/kg"}, {"measurement": "MIC", "setting": "[26]", "result": 0.25, "unit": "µg/mL"}, {"measurement": "fraction unbound", "setting": "[27]", "result": 91, "unit": "%"}, {"measurement": "MIC", "setting": "[28]", "result": 0.125, "unit": "µg/mL"}, {"measurement": "MIC", "setting": "[29]", "result": 0.125, "unit": "µg/mL"}, {"measurement": "MIC", "setting": "[30]", "result": 16, "unit": "µg/mL"}, {"measurement": "MIC", "setting": "[31]", "result": 0.125, "unit": "µg/mL"}, {"measurement": "MIC", "setting": "[32]", "result": 0.5, "unit": "µg/mL"}, {"measurement": "MIC", "setting": "[33]", "result": 0.13, "unit": "µg/mL"}, {"measurement": "MIC", "setting": "[34]", "result": 1, "unit": "µg/mL"}, {"measurement": "MIC", "setting": "[35]", "result": 4, "unit": "µg/mL"}]}
